Key:
Rattus norvegicus [1] = assay: Percentage of animals failing to emit 50 lever presses within 15 min in DOI trained rats at a compound dose of 16 mg/kg; type: functional
Procedure, shortened: (§1)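 Male Sprague–Dawley rats (200–220 g) in a two-lever, FR50 food-reinforced task. Rats were trained to discriminate saline from LSD tartrate (0.08 mg/kg), DOI HCl (0.4 mg/kg) or LY293284 (0.025 mg/kg) in 15-min sessions. %SDL is the share of rats making over 80% of presses on the drug lever. %D is the share failing to make 50 presses within 15 min. ED50 by Litchfield–Wilcoxon log-probit.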

Rattus norvegicus [2] = assay: Percentage of animals failing to emit 50 lever presses within 15 min in LSD trained rats at a compound dose of 16 mg/kg; type: functional; procedure, shortened: as §1
Rattus norvegicus [3] = assay: Percentage of animals emitting >80% of lever presses in LSD trained rats at a compound dose of 1.58 uM/Kg; type: functional; procedure, shortened: as §1
Rattus norvegicus [4] = assay: Percentage of animals failing to emit 50 lever presses within 15 min in LSD trained rats at a compound dose of 8.0 mg/kg; type: functional
Procedure, shortened: (§2)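 Two-lever drug discrimination in male Sprague–Dawley rats (200–220 g at start), trained against saline on LSD tartrate (0.08 mg/kg), DOI HCl (0.4 mg/kg) or LY293284 (0.025 mg/kg). FR50 food-pellet reinforcement, levers counterbalanced, 15-min sessions at 22–24 °C. %D is the share of tested rats not completing 50 lever presses within 15 min.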

Rattus norvegicus [5] = assay: Percentage of animals emitting >80% of lever presses in LSD trained rats at a compound dose of 6.32 uM/Kg; type: functional; procedure, shortened: as §1
Rattus norvegicus [6] = assay: Percentage of animals emitting >80% of lever presses in DOI trained rats at a compound dose of 6.32 uM/Kg; type: functional; procedure, shortened: as §1
Rattus norvegicus [7] = assay: Percentage of animals failing to emit 50 lever presses within 15 min in […] trained rats at a compound dose of 8 mg/kg; type: functional; procedure, shortened: as §2
Rattus norvegicus [8] = assay: Percentage of animals emitting >80% of lever presses in […] trained rats at a compound dose of 25.3 uM/Kg; type: functional; procedure, shortened: as §1
Rattus norvegicus [9] = assay: Percentage of animals failing to emit 50 lever presses within 15 min in LSD trained rats at a compound dose of 2.0 mg/kg; type: functional; procedure, shortened: as §1
Rattus norvegicus [10] = assay: Percentage of animals failing to emit 50 lever presses within 15 min in […] trained rats at a compound dose of 2 mg/kg; type: functional; procedure, shortened: as §2
Rattus norvegicus [11] = assay: Percentage of animals failing to emit 50 lever presses within 15 min in DOI trained rats at a compound dose of 4 mg/kg; type: functional; procedure, shortened: as §1
Rattus norvegicus [12] = assay: Percentage of animals emitting >80% of lever presses in DOI trained rats at a compound dose of 25.3 uM/Kg; type: functional; procedure, shortened: as §1
Rattus norvegicus [13] = assay: Percentage of animals failing to emit 50 lever presses within 15 min in LSD trained rats at a compound dose of 1.0 mg/kg; type: functional; procedure, shortened: as §1
Rattus norvegicus [14] = assay: Percentage of animals emitting >80% of lever presses in LSD trained rats at a compound dose of 50.6 uM/Kg; type: functional; procedure, shortened: as §1
Rattus norvegicus [15] = assay: Percentage of animals failing to emit 50 lever presses within 15 min in […] trained rats at a compound dose of 4 mg/kg; type: functional; procedure, shortened: as §2
Rattus norvegicus [16] = assay: Percentage of animals emitting >80% of lever presses in […] trained rats at a compound dose of 6.32 uM/Kg; type: functional; procedure, shortened: as §1
[17] = target: 5-hydroxytryptamine receptor 2B (Homo sapiens, UniProt P41595); assay: Compound was tested for the displacement of [3H]5-HT from clone human 5-hydroxytryptamine 2B receptor
Procedure, shortened: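 Membranes from AV12 cells stably expressing human 5-HT2B, 100–150 μg protein. [3H]-5-HT was about 2 nM (1.7–2.5 nM) final. Buffer was 50 mM Tris pH 7.4 with 3 mM CaCl2, 10 μM pargyline and 0.1% ascorbic acid. Drug dilutions spanned 6 log units. Incubation was 15 min at 37 °C. Nonspecific binding used 10 μM 5-HT or 1-NP. PEI-soaked GF/B filtration, scintillation counting, triplicate, sigmoid nonlinear regression.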

Rattus norvegicus [18] = assay: Percentage of animals emitting >80% of lever presses in LSD trained rats at a compound dose of 25.3 uM/Kg; type: functional; procedure, shortened: as §1
[19] = target: T1, 5-hydroxytryptamine receptor 1A (Rattus norvegicus, UniProt P19327); assay: Compound was tested for the displacement of [3H]-8-OH- DPAT from rat brain 5-hydroxytryptamine 1A receptor
T1 sequence (P19327 whole entry): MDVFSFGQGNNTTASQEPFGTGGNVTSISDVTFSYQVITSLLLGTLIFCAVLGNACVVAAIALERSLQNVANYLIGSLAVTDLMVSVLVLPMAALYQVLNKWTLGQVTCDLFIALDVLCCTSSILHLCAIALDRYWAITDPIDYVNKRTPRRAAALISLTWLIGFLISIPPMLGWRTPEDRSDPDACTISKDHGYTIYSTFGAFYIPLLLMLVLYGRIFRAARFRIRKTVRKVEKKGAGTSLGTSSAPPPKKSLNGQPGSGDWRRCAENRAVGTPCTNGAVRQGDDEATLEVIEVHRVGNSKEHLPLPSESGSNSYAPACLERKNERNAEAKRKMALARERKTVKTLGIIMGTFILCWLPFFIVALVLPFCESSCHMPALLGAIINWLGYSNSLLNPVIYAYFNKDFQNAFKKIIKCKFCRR
Procedure, shortened: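 Pooled rat hippocampal membranes were preincubated at 37 °C. Buffer was 50 mM Tris HCl pH 7.4 with 0.5 mM Na2EDTA, 10 mM MgCl2, 0.1% Na ascorbate and pargyline. 200–400 μg protein was incubated with [3H]-8-OH-DPAT for 15 min at 37 °C, then GF/C filtered and scintillation counted. Nonspecific binding was defined with 10 μM 5-HT. Triplicate tubes.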

Rattus norvegicus [20] = assay: Percentage of animals emitting >80% of lever presses in LSD trained rats at a compound dose of 12.6 uM/Kg; type: functional; procedure, shortened: as §1
Rattus norvegicus [21] = assay: Percentage of animals failing to emit 50 lever presses within 15 min in LSD trained rats at a compound dose of 0.5 mg/kg; type: functional; procedure, shortened: as §1
[22] = target: 5-hydroxytryptamine receptor 2A (Homo sapiens, UniProt P28223); assay: Compound was tested for the displacement of [125I]-DOI from clone human 5-hydroxytryptamine 2A receptor
Procedure, shortened: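 Membranes from AV12 hamster fibroblasts stably expressing human 5-HT2A or 5-HT2C. [125I]DOI was about 0.07–0.15 nM final. Buffer was 50 mM Tris-HCl pH 7.4 with 10 μM pargyline, 9.75 mM MgCl2, 0.5 mM Na2-EDTA and 0.1% Na ascorbate. Incubation was 30 min at 37 °C with about 40 μg protein (2A) or 30 μg (2C). Nonspecific binding used 1 μM ketanserin (2A) or 10 μM mianserin (2C). Read by gamma counting; sigmoid nonlinear regression.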

Rattus norvegicus [23] = assay: Percentage of animals emitting >80% of lever presses in […] trained rats at a compound dose of 50.6 uM/Kg; type: functional; procedure, shortened: as §1
Rattus norvegicus [24] = assay: Percentage of animals emitting >80% of lever presses in DOI trained rats at a compound dose of 50.6 uM/Kg; type: functional; procedure, shortened: as §1
Rattus norvegicus [25] = assay: Percentage of animals emitting >80% of lever presses in DOI trained rats at a compound dose of 12.6 uM/Kg; type: functional; procedure, shortened: as §1

Chain of 5-hydroxytryptamine receptor 2B (P41595 whole entry): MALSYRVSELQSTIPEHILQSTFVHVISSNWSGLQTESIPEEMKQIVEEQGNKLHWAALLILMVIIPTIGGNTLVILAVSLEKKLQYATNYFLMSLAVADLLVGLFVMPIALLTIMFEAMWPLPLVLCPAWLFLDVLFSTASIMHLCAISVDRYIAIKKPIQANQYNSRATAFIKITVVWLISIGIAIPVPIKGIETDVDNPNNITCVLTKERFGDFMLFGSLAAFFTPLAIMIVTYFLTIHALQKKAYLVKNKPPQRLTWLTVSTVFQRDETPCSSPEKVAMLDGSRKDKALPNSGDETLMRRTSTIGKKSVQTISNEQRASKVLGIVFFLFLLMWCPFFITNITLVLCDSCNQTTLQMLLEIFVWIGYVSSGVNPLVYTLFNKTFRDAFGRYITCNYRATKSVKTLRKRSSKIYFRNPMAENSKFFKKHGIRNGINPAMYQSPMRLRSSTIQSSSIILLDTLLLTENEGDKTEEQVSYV
Chain of 5-hydroxytryptamine receptor 2A (P28223 whole entry): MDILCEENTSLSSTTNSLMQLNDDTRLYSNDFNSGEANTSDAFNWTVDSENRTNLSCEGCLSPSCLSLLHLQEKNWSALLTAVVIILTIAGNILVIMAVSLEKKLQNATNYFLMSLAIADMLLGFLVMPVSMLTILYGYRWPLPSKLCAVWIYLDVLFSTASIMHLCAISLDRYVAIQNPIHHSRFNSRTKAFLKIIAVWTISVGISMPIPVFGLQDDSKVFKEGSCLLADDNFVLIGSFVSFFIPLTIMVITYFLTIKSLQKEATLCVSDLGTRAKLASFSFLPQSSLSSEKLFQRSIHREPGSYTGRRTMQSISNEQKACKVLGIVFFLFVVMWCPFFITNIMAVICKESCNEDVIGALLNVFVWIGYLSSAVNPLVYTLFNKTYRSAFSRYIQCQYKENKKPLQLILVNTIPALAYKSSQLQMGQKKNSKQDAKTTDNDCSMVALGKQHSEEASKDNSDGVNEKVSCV

`CN(C)CCc1c[nH]c2sccc12` gave a D (Rattus norvegicus [1]) of 50%, a D (Rattus norvegicus [2]) of 50% and an SDL (Rattus norvegicus [3]) of 14%. For the same compound, the D (Rattus norvegicus [4]) was 0%, the SDL (Rattus norvegicus [5]) was 9% and the SDL (Rattus norvegicus [6]) was 0%. It also gave a D (Rattus norvegicus [7]) of 0%, an SDL (Rattus norvegicus [8]) of 58% and a D (Rattus norvegicus [9]) of 0%. For the same compound, the D (Rattus norvegicus [10]) was 0%, the D (Rattus norvegicus [11]) was 0% and the SDL (Rattus norvegicus [12]) was 0%. It also gave a D (Rattus norvegicus [13]) of 0%, an SDL (Rattus norvegicus [14]) of 16.7% and a D (Rattus norvegicus [15]) of 0%. The SDL (Rattus norvegicus [16]) was 10%, the Ki [17] was 483 nM and the SDL (Rattus norvegicus [18]) was 9%. It also gave a Ki [19] of 184 nM, an SDL (Rattus norvegicus [20]) of 16.7% and a D (Rattus norvegicus [21]) of 22%. It also gave a Ki [22] of 106 nM, an SDL (Rattus norvegicus [23]) of 83% and an SDL (Rattus norvegicus [24]) of 0%. It also gave an SDL (Rattus norvegicus [25]) of 0%.

Reference: ChEMBL document CHEMBL1132613 (J Med Chem, 1999)
